High-throughput results deposited in PubChem BioAssay by several laboratories.
Mcl1-Bid inh – Mcl-1/Bid binding inhibitors, primary screen, biochemical, TR-FRET, 1536-well; Induced myeloid leukemia cell differentiation protein Mcl-1 (Homo sapiens), Q07820; TR-FRET Mcl-1/Bid-Dy647 peptide binding; inhibition, % at 21.7 µM; 220,000 tested, 0.97% active; AID 1021, 2008;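 active = compounds that cut the binding signal by more than half at the single screening dose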;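 note: His-tagged Mcl-1 with europium anti-His antibody binding Bid BH3 peptide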
Target sequence (Q07820 whole entry, looked up): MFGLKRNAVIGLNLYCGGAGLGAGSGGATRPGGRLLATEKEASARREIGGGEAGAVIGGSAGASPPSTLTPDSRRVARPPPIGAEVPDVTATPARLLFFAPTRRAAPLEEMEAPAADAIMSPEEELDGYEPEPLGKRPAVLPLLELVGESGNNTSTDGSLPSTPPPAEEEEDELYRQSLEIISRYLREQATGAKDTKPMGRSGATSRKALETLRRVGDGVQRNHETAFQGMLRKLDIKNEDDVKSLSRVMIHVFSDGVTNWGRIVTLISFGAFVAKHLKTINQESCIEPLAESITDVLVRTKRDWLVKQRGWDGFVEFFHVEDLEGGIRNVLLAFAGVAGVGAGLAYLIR
Mcl1 Noxa PPI – Mcl-1/Noxa binding inhibitors, primary screen, biochemical, TR-FRET, 1536-well; Induced myeloid leukemia cell differentiation protein Mcl-1 (Homo sapiens), Q07820; TR-FRET Mcl-1/Noxa peptide binding, 2 h; inhibition, % at 21.7 µM; 220,000 tested, 1.5% active;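 active = compounds that cut the protein-peptide binding signal by more than 50% relative to plate controls in a single-dose test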;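 note: His-tagged Mcl-1 with rhodamine Noxa BH3 peptide and terbium anti-His antibody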
Bim-Mcl-1 – inhibitors of Bim peptide binding to Mcl-1, primary screen, biochemical, bead-based flow cytometry, multiplex; 190,000 tested, 0.1% active; Bim peptide-Mcl-1 binding; AID 1009, 2008; inhibition, % at 10 µM; in the data active = inhibition above about 40%
Arbovirus anti – antivirals against arbovirus infection, primary screen, cell-based, full library, 10K replicate subset. arbovirus infection cell-based antiviral screen. inhibition, % at 10 µM. 200,000 tested, 0.37% active. AID 1251, 2008; in the data active = inhibition above about 30%
Calpain2 inh – inhibitors of pig calpain II, primary screen, biochemical, fluorogenic peptide substrate, 1536-well; AID 1236, 2008; inhibition, % at 16 µM; 220,000 tested, 0.37% active; purified calpain II, 30 min;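 active = inhibition above about 50%, limit read from the data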
Calb biofilm kill – clotrimazole potentiators killing C. albicans biofilm, primary screen, 4-compound mixtures | C. albicans biofilm persisters + clotrimazole, fluorescence viability; primary screen in compound mixtures of four per well | inhibition, % at 7.6 µM | 120,000 tested, 0.02% active | AID 1242, 2008;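 active = inhibition above 30.3% in the primary screen of four-compound pools, then above 30% when the compound was retested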;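 note: compounds exposed to preformed 24 h biofilms for 48 h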
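Probe or stimulus – Clotrimazole 50 µg/mL co-treatment · System – C. albicans biofilms · Schedule – 24 h biofilm formation, then 48 h compound exposure, 37 °C · Evaluation – percent inhibition of biofilm viability · Technique – 2-h Alamar Blue fluorescence, 535/590 nm excitation/emission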
Each line names hits and unclear results; the compound was inactive in the other large screens. An excerpt weighted towards active compounds, which were near 2.8% of everything screened.

COc1ccc(/C=C2\C(=O)NC(=S)N2C(=O)c2ccc(C)cc2)cc1	Mcl1-Bid inh 56, Mcl1 Noxa PPI 77
Cc1nc2ccccc2nc1N/N=C/c1ccc(O)cc1	none (no result: Bim-Mcl-1, Arbovirus anti)
Cc1cccc(NC(=O)CSc2nnc(-c3ccco3)c(-c3ccco3)n2)c1	Mcl1 Noxa PPI 96
COc1cc(C(=O)OCC(=O)NCc2ccco2)cc(OC)c1OC	none (no result: Calb biofilm kill)
CC(C)Cn1c(N)c(C(=O)COC(=O)c2c(F)cccc2F)c(=O)n(C)c1=O	none
CSc1ncc(OCc2ccccc2)c(=O)[nH]1	none (no result: Bim-Mcl-1, Arbovirus anti)
CC1=C(C)C(=O)C(CCCCC#CCCCC#CCO)=C(C)C1=O	none
Cc1nc(SCC(O)CCl)c([N+](=O)[O-])[nH]1 (stereo not drawn)	none
Cc1ccc(SCCCCN2CCNCC2)cc1	none
CCN(C(=O)CSC1=Nc2ccccc2C2CC=NN12)C1CCS(=O)(=O)C1 (stereo not drawn)	none
O=S(=O)(Cc1ccccc1)N=Nc1c(O)[nH]c2ccc(Br)cc12	none (no result: Bim-Mcl-1, Arbovirus anti)
Cc1cc(=O)oc2cc(OCC(=O)N3CCOCC3)ccc12	Mcl1 Noxa PPI 64
COC(=O)c1ccc(CSc2nnc(NC(=O)C3CC(=O)N(Cc4ccc(C)cc4)C3)s2)cc1 (stereo not drawn)	none
O=C(O)COn1c(-c2ccccc2)nc2ccc([N+](=O)[O-])cc21	Mcl1 Noxa PPI 55
COCCn1c(C)cc(C(=O)CSc2nc3ccccc3c(=O)[nH]2)c1C	Mcl1 Noxa PPI 61 (no result: Calb biofilm kill)
COc1ccc(NC(=O)Nc2nnc(CC(=O)NCc3ccccc3)s2)cc1	Mcl1-Bid inh 91
CN1CCC/C1=C/C=C1\SC(=S)NC1=O	Calpain2 inh 60
CCOC(=O)CNC(=O)c1ccc(SCC)cc1	none (no result: Bim-Mcl-1, Arbovirus anti)
O=C(Cc1cccs1)Nc1nnc(SCc2cccc3ccccc23)s1	Mcl1 Noxa PPI 68
Fc1ccc(N/N=C/c2ccncc2)c(F)c1	none
COc1ccc(CC(=O)NNC(=O)c2cccnc2)cc1OC	none
O=C(CN1CCOCC1)Nc1ccc(Oc2ccc(NC(=O)CN3CCOCC3)cc2)cc1	none (no result: Calb biofilm kill)
Cn1c(N)c(C(=O)COC(=O)C2CCN(S(=O)(=O)c3cccs3)CC2)c(=O)n(C)c1=O	none (no result: Bim-Mcl-1, Arbovirus anti)
CCOc1cccc2cc(C(C)=O)oc12	none
COc1ccc2[nH]c3c(=O)n(Cc4ccc(C(=O)N5CCCC5)cc4)c(=S)[nH]c3c2c1	Mcl1 Noxa PPI 78
O=CN/C=C/c1cc(O)ccc1O	Mcl1 Noxa PPI 57 (no result: Bim-Mcl-1, Arbovirus anti)
COc1cc(/C=N/Nc2nnc3c(n2)[nH]c2ccccc23)ccc1O	Mcl1-Bid inh 90.0, Mcl1 Noxa PPI 93.9
CC(=O)c1cccc(NC(=O)c2c(F)c(F)c(F)c(F)c2F)c1	Calpain2 inh 51.4 (no result: Calb biofilm kill)
Cc1cc(NC(=S)N(Cc2cccc(Br)c2)CC2CCC(C(=O)O)CC2)ccc1Cl (stereo not drawn)	Calpain2 inh 53
O=C1C2C3C=CC(C3=C(c3ccccc3)c3ccccc3)C2C(=O)N1CCO (stereo not drawn)	none (no result: Calb biofilm kill)
COc1ccc(CCNC(=O)c2ccc(CNS(=O)(=O)c3cccc(Cl)c3)cc2)cc1OC	none
O=C(CCNc1ccc(Cc2ccncc2)cc1)c1ccc([N+](=O)[O-])cc1	none
CCO[C@@H]1OC(C(=O)N2CCCCCCC2)=C[C@H](C2CCCCC2)[C@H]1CCCO	none
O=C(OCC(=O)N1c2ccccc2Sc2ccccc21)c1ccc[n+]([O-])c1	none
Oc1ccccc1CNCCCNCc1ccccc1O	Arbovirus anti 44 (no result: Calb biofilm kill)
COCCCNC(=S)N/N=C/c1ccc(OC)c(Br)c1	none (no result: Bim-Mcl-1, Arbovirus anti)
O=C(Nc1ccccc1N1CCOCC1)c1ccc(Cl)nc1	none
COC(=O)CCN(C(=O)c1ccc2c(c1)OCO2)c1ccccn1	none (no result: Calb biofilm kill)
COc1ccc(N2CCN(C(c3cccs3)C(C)NS(C)(=O)=O)CC2)cc1 (stereo not drawn)	Calpain2 inh 51
O=C1N=c2ccccc2=C1c1sc(NS(=O)(=O)c2ccccc2)nc1O	none
Cc1cccc(NC(=O)COC(=O)CCc2ccc(S(=O)(=O)N3CCOCC3)cc2)c1C	none
O=C(CS(=O)(=O)Cc1ccccc1)Nc1nc2ccccc2s1	Arbovirus anti 48 (no result: Calb biofilm kill)
O=c1ccc2cc3c([nH]c4ccc(Br)cc43)oc-2c1O	Mcl1 Noxa PPI 94 (no result: Calb biofilm kill)
COC1=C(OC)C(=O)C(CCCCCCCCCCO)=C(C)C1=O	Mcl1 Noxa PPI 55 (no result: Calb biofilm kill)
COc1cccc(/C=N/Nc2snc(SC)c2C#N)c1O	Mcl1 Noxa PPI 72
COc1ccc(CCNC(=O)COC(=O)Cc2cccc3ccccc23)cc1	Mcl1 Noxa PPI 83
S=c1[nH]nc(Cc2noc3ccccc23)n1-c1ccc(Cl)cc1	Mcl1-Bid inh 54.4
COCCN1CCn2c(nc3cc(NC(=O)Cn4nc(C)c5ccccc5c4=O)ccc32)C1	Mcl1 Noxa PPI 66 (no result: Bim-Mcl-1, Arbovirus anti)
CCN1c2ccccc2-c2nc3ccccc3n2C1c1cccs1 (stereo not drawn)	none
CC(=O)Nc1ccc(C(=O)/C=C/c2ccco2)cc1	Mcl1 Noxa PPI 61
Cc1ccc(/C=N/n2c(-c3cccnc3)n[nH]c2=S)s1	Mcl1 Noxa PPI 51.0
O=C(CN1C(=O)c2ccccc2C1=O)OCC(=O)N1CCc2ccccc2C1	none (no result: Calb biofilm kill)
Cc1cccc(C)c1NC(=O)CN1C(=O)NC(C)(CCc2ccccc2)C1=O (stereo not drawn)	none
COC(=O)CCN(C(=O)c1cccc(OC(C)=O)c1)c1ccccn1	Mcl1-Bid inh 52 (no result: Calb biofilm kill)
Cc1ccc([N+](=O)[O-])cc1NC(=O)Cc1cccs1	Mcl1 Noxa PPI 56
Cc1cc(-c2ccccc2)nc(Oc2ccc(C(C)(C)C)cc2)c1S(C)(=O)=O	none (no result: Calb biofilm kill)
Cc1cccc(CN2CCc3c(OCC(=O)NCc4ccco4)cccc3C2=O)c1	Mcl1-Bid inh 95
Cc1nc(Nc2ccc(O)cc2)c2c3c(sc2n1)CCCC3	none (no result: Bim-Mcl-1, Arbovirus anti)
COc1ccc(-c2n[nH]c(C)c2-c2cnn(-c3ccccc3)c2)c(O)c1	Arbovirus anti 38.2
O=C1c2ccccc2C(=O)C1Cc1cccc2ccccc12	Mcl1-Bid inh 89 (no result: Calb biofilm kill)
